Source: PubChem BioAssay (several laboratories)
ABCG2 inh: human ABCG2 inhibition, ABCB1 as counter-screen; Q9UNQ0; IgMXP3 cells, JC-1 efflux, flow cytometry; inhibition, % at 6.6 µM; actives 0.1% (n = 190,000);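 active = inhibition above 80%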;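 also: 0% = DMSO and 100% = nicardipine control wells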
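Test system: IgMXP3 (ABCG2) plus far-red-tagged CCRF-Adr (ABCB1) cells / Amount: 3 million cells/mL in well / Reagent: JC-1 transporter substrate / Timing: 10 min compound exposure, 25 °C / Signal: flow cytometry, 530 nm JC-1 signal / Read-out: percent efflux inhibition, scaled nicardipine 100% to DMSO 0% / Benchmarks: nicardipine as high control, DMSO as low control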
Autophagy mod: modulators of autophagy. calls only at 10 µM (by protocol). AID 463193. actives 0.98% (n = 190,000). MEF GFP-LC3 puncta imaging; test concentration mostly 10 µM;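 active = percentage of spot-positive cells more than 3 SD above its plate mean, without a fluorescence outlier flag or 80% toxicity; inconclusive = no clear call, values can overlap the other calls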;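 also: spot-positive cell cutoff set from DMSO-treated cells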
ABCB1 inh: human ABCB1 inhibition, ABCG2 as counter-screen; P08183; CCRF-Adr cells, JC-1 efflux, flow cytometry; inhibition, % at 6.6 µM; actives 0.067% (n = 190,000); AID 1326; in the data active = inhibition above about 40%;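 also: 0% = vehicle and 100% = reference inhibitor; higher value means more JC-1 retained so stronger ABCB1 efflux block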
sdo1 growth: restores growth of sdo1-depleted yeast. S. cerevisiae sdo1-depleted JHY4D growth rescue, OD600 30 h; active compounds read high; pdr5 snq2 efflux-pump mutant strain. z-score at 10 µM. actives 0.21% (n = 140,000);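 active = z-score above 3 at both the 24 hr and the 30 hr optical density reads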;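 also: z-score against mean and SD of all compound wells on the same plate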
ROMK mod: human ROMK K+ channel modulation, primary screen; actives 2% (n = 130,000); P48048; B-score at 10 µM; Tet-inducible ROMK, thallium flux fluorescence; actives lie on both sides; AID 1918;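 active = signal ratio slope over the read window, or its plate-corrected B-score, at least 3 SD from the plate mean, either direction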;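 also: B-score of the F/F0 ratio slope over 7 to 12 s after thallium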
Target sequence (P48048 whole entry, looked up): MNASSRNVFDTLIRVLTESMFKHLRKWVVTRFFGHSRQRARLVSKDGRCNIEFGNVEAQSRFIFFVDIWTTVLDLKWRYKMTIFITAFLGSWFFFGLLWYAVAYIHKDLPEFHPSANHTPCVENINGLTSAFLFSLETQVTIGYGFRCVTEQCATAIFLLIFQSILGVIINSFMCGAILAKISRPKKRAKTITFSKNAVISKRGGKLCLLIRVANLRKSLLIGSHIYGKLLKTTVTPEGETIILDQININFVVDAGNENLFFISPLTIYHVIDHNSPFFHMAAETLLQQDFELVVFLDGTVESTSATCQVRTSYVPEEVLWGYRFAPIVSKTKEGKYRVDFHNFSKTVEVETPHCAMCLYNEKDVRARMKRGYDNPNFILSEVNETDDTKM
Insulin prom up: MIN6 insulin promoter up-regulation; AID 1625; z-score at 5 µM; MIN6 insulin promoter-GFP reporter, high-content imaging; active compounds read high; actives 0.3% (n = 190,000);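 active = z-score above 3 at 5 µM with at least 500 cells counted in the well; inconclusive = wells under 500 cells, flagged as cytotoxic or low count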
ROMK retest: human ROMK channel modulation, retest confirmation; shares compounds with ROMK mod; actives 54% (n = 3,000); normalized thallium flux (F/F0 slope) at 10 µM; AID 1917; ROMK thallium flux, fluorescence ratio; active compounds read low;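 active = Flux at 10 µM at least 3 SD below or above vehicle control mean in one or both replicates; inconclusive = no clear call, values can overlap the other calls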
* = called active by the depositor; i = inactive; ? = inconclusive; . = no result given; + = active, no number. This is a sample that favours compounds with a hit; in the whole collection about 2.3% have one here.

SMILES	ABCG2 inh	Autophagy mod	ABCB1 inh	sdo1 growth	ROMK mod	Insulin prom up	ROMK retest
Cc1ccc(C)c(-n2c3nc(=O)[nH]c(=O)c-3cc3cc([N+](=O)[O-])ccc32)c1	3	i	0	0.08	.	.	0.043*
CCn1c(/C=C/Nc2ccccc2)[n+](CC)c2cc(Cl)c(Cl)cc21	3	i	0	0.62	-3.9*	-0.48	0.044*
O=C(COc1ccc(Cl)cc1[N+](=O)[O-])N1CCCCCC1	10	i	0	.	-1.8*	0.08	?
CC1CC(C)(C)Nc2ccc(OC(=O)c3ccco3)cc21 (stereo not drawn)	2	i	1	0.39	.	0.4	.
CC1CCc2cc(F)ccc2N1C(=O)CCl (stereo not drawn)	-3	i	-1	.	-4.3*	0.51	0.048*
O=C(N/N=C\c1c(O)ccc2ccccc12)c1ccc(S(=O)(=O)N2CCCCC2)cc1	14	i	4	-0.31	-3.8*	-1.1	0.051*
Cc1ccc(C(=O)N/C(=C\c2ccc(-c3ccc(Br)cc3)o2)C(=O)NCCCN(C)C)cc1	1	i	0	.	-3.7*	-0.06	0.048*
O=C(Nc1ccccc1O)c1c(O)c2c([nH]c1=O)CCCC2	3	i	1	.	0.34	-0.44	.
CCN(c1ccccc1)c1ncnc2c1cnn2-c1ccccc1	3	i	1	-1.9	.	-0.07	0.055*
O=C(c1ccncc1)c1ccc(N2CCN(C3CC(=O)N(Cc4ccccc4)C3=O)CC2)cc1 (stereo not drawn)	0	i	0	-0.74	-4*	-0.28	?
CC1(C)Cc2c(sc3nc(SCC(=O)NCc4ccco4)n(-c4ccccc4)c(=O)c23)CS1	26	i	10	-0.29	1	.	0.055*
O=C(N/N=C/c1sc(N2CCOCC2)nc1-c1ccccc1)c1ccccc1Cl	5	i	0	.	1.1	1.1	.
CCc1ccccc1NS(=O)(=O)c1ccc(SC)cc1	4	i	1	-1	-1.6*	-0.64	0.065*
Cc1cc2ccccc2n2c(SCC(=O)NCC3CCCO3)nnc12 (stereo not drawn)	4	i	0	.	-0.67	-0.1	.
CCOC(=O)C1(CCOc2ccccc2)CCN(Cc2ccc(C)o2)CC1	15	i	4	.	-4.5*	.	0.067*
O=C(C[n+]1cccc(CNC(=O)c2ccc(OC(F)F)cc2)c1)Nc1cccc(C(F)(F)F)c1	11	i	1	1.1	-3.1*	.	0.053*
O=C1C2CCCN2C(c2ccccc2F)N1c1ccc(Cl)cc1 (stereo not drawn)	1	i	0	-1.2	1.5*	-0.9	0.075
Clc1ccccc1Cc1noc(CN2CCCCC2c2ccccn2)n1 (stereo not drawn)	1	i	1	.	0.61	.	.
CCOC(=O)c1c(C)n(C)c2ccc(OC)c(NC(=O)CN3CCN(Cc4ccccc4)CC3)c12	5	i	3	1.1	-3.2*	.	0.068*
CCOC(=O)C1(C)NC(c2ccccc2F)C2C(=O)N(CC)C(=O)C21 (stereo not drawn)	-1	i	0	.	1	-0.8	.
CCOC(=O)C1(Cc2ccccc2C(F)(F)F)CCN(CC2CC2)CC1	1	i	0	.	-0.8	-0.15	.
O=C1CN(C(=O)c2cc3ccccc3oc2=O)C(c2ccc(F)cc2)c2cc(F)ccc2N1 (stereo not drawn)	2	i	1	0.01	4*	0.85	0.075
Cc1sc(NC(=O)CCCC(=O)O)c(C#N)c1C	5	i	1	0.91	.	-0.13	0.077
COc1ccc(S(=O)NC2CCCCC2)c(OC)c1C (stereo not drawn)	-3	i	0	0.34	.	-0.32	0.075
O=C1c2ccccc2C(=O)N1CCCCSc1nc2ccccc2c(=O)n1CCCN1CCOCC1	12	i	9	.	-3*	0.36	0.054*
SMILES	ABCG2 inh	Autophagy mod	ABCB1 inh	sdo1 growth	ROMK mod	Insulin prom up	ROMK retest
CN(C)CCNC(=O)c1scc2c1CCCC2	.	.	.	.	.	0.26	0.076
CCN(CC)c1ccc(/C=N/NC(=O)CCC(=O)NCc2ccccc2)c(O)c1	17	i	2	-0.06	.	-0.39	.
CCC(CC)C(=O)Nc1c2cnn(-c3ccccc3)c2nc(=O)n1-c1ccccc1	0	i	0	0.82	-5*	-0.27	0.052*
Oc1c(Br)cc(Br)cc1C=Nc1ccc2c(c1)OCO2	4	i	1	-0.39	3.4*	-0.09	0.11*
C/C(=N\NC(=O)c1ccccc1)c1cc2cc([N+](=O)[O-])ccc2oc1=O	1	i	0	0.21	-2.9*	0.06	0.055*
COCCn1nnnc1CN(CCc1ccccc1)Cc1cc2cc(OC)ccc2[nH]c1=O	.	i	.	.	-1.7	.	.
CC(=O)Nc1ccc(/C(C)=N/Nc2nc(Nc3cccc4ccccc34)nc(N3CCOCC3)n2)cc1	-5	i	0	-0.06	-0.1	-0.78	.
O=C(O)C1=C(C(=O)Nc2cc(C(F)(F)F)ccc2Cl)CCCC1	2	i	1	.	0.033	0.57	.
CCOC(=O)COc1ccc2ccccc2c1/C=C/[N+](=O)[O-]	10	i	0	-1	-1.7	0.45	.
O=C(O)c1cccc2c1C(=O)c1ccccc1C2=O	-1	+	0	.	-2.4*	1.1	0.087
COCCNCC(=O)Nc1ccc(OC(F)(F)F)cc1	1	i	0	.	0.55	-0.08	.
O=S(=O)(NCc1ccco1)c1cccc2cccnc12	-3	i	0	-0.57	1.3*	0.54	0.079
O=C(Oc1coc(CSc2ncccn2)cc1=O)c1ccccc1[N+](=O)[O-]	2	i	0	.	0.041	0.78	0.088
O=C(CNC1CCCCC1)NN=C(c1ccccc1)c1ccccc1	3	i	1	.	-1.1	-0.18	.
CC(C)NC(=O)CCCc1c[nH]c2ccccc12	2	i	0	.	-0.21	0.14	.
Cc1cccc(C(=O)NC2CCN(S(=O)(=O)c3ccccc3)CC2)c1	1	i	0	.	-0.31	.	.
CCCCCCCCNC(=S)NCCN1CCCCC1	2	i	0	.	-2.6*	-0.53	0.048*
COc1ccccc1NC(=O)CCSc1nnnn1C	6	i	0	-0.61	.	-0.16	0.074
CC(=O)NS(=O)(=O)c1ccc(NC(=O)CSc2ccccc2)cc1	.	.	.	.	.	.	0.079
Cc1ccc(C(=O)NCC(=O)OC(C)C(=O)Nc2ccc(N(C)C)cc2)cc1C (stereo not drawn)	5	i	0	.	-0.17	1.5	.
CCOc1cc(Br)c(C=O)cc1OCC	0	i	0	.	2.9*	-0.29	0.1*
OCC1(Cc2ccc(Cl)cc2)CCN(Cc2ccccc2F)CC1	8	i	1	.	-0.03	0.02	.
CCOC(=O)C(=CNc1cc(C)nn1-c1ccc(Cl)cc1)C(=O)OCC	8	i	1	0	0.31	.	.
